From ChEMBL document CHEMBL1145477, “Activity of T-1106 in a hamster model of yellow Fever virus infection” (Antimicrob Agents Chemother, 2007)
Calls of active or inactive are those of the source. No cut-off for these calls is given here.

Assays:
Yellow fever virus [1] = experiment: Antiviral activity against YFV Jimenez infected in Syrian golden hamster assessed as mean day to death after 21 days post-infection at 32 mg/kg, po bid for 7 days; type: functional
Yellow fever virus [2] = experiment: Antiviral activity against YFV Jimenez infected in Syrian golden hamster assessed as weight change at 100 mg/kg, ip bid for 7 days; type: functional; conditions: route intraperitoneal
Syrian golden hamster [3] = experiment: Toxicity in YFV infected Syrian golden hamster assessed as assessed as weight change at 32 mg/kg/day, ip bid for 7 days; type: organism-based, Mesocricetus auratus; set-up: route intraperitoneal; conditions: in vivo, 168 h
In short: (§1)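 Female Syrian golden hamsters (~100 g), toxicity-control groups of three, sham-infected. Drug suspended in saline or 0.4% carboxymethyl cellulose, given i.p. b.i.d. 12 h apart from −4 h through 7 days. Mortality checked daily; weight taken at 0, 3 and 6 dpi, with change taken as 3-to-6 dpi difference.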

Syrian golden hamster [4] = experiment: Toxicity in YFV infected Syrian golden hamster assessed as survival of animals at 32 mg/kg/day, ip bid for 7 days; type: organism-based, Mesocricetus auratus; set-up: route intraperitoneal; conditions: in vivo, 168 h; in short: as §1
Yellow fever virus [5] = experiment: Antiviral activity against YFV Jimenez infected in Syrian golden hamster assessed as survival of animal at 32 mg/kg, ip bid for 7 days; type: functional, organism-based; set-up: dose 32 mg/kg
Yellow fever virus [6] = experiment: Antiviral activity against YFV Jimenez infected in Syrian golden hamster liver treated 4 hrs before viral challenge assessed as mean day to death at 100 mg/kg/day, ip bid for 8 days; type: functional; conditions: route intraperitoneal
Yellow fever virus [7] = experiment: Antiviral activity against YFV Jimenez infected in Syrian golden hamster liver assessed as survival at 100 mg/kg/day, ip bid for 8 days administered after 3 days post-infection; type: functional, organism-based
Yellow fever virus [8] = experiment: Antiviral activity against YFV Jimenez infected in Syrian golden hamster assessed as weight change at 32 mg/kg, ip bid for 7 days; type: functional; conditions: route intraperitoneal
Yellow fever virus [9] = experiment: Antiviral activity against YFV Jimenez infected in Syrian golden hamster liver assessed as alanine aminotransferase at 100 mg/kg/day, ip bid for 8 days administered after 5 day post-infection; type: functional; conditions: route intraperitoneal
In short: (§2)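 YFV (Jimenez)-infected female hamsters were treated b.i.d. i.p. or p.o. Serum was drawn by ocular sinus at 6 dpi. ALT was read with a colorimetric kit adapted to microplates: substrate plus serum for 30 min at 37°C, then colour reagent and developer, absorbance at 505 nm. Values are IU/liter against saline controls.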

Yellow fever virus [10] = experiment: Antiviral activity against YFV Jimenez infected in Syrian golden hamster assessed as serum alanine aminotransferase at 100 mg/kg, po bid for 7 days; type: functional; in short: as §2
Yellow fever virus [11] = experiment: Antiviral activity against YFV Jimenez infected in Syrian golden hamster liver assessed as weight change at 100 mg/kg/day, ip bid for 8 days administered after 5 day post-infection; type: functional; conditions: route intraperitoneal
Yellow fever virus [12] = experiment: Antiviral activity against YFV Jimenez infected in Syrian golden hamster assessed as mean day to death after 21 days post-infection at 10 mg/kg, ip bid for 7 days; type: functional; conditions: route intraperitoneal
Yellow fever virus [13] = experiment: Antiviral activity against YFV Jimenez infected in Syrian golden hamster assessed as mean day to death after 21 days post-infection at 32 mg/kg, ip bid for 7 days; type: functional; conditions: route intraperitoneal
Yellow fever virus [14] = experiment: Antiviral activity against YFV Jimenez infected in Syrian golden hamster assessed as survival of animal at 32 mg/kg, po for 7 days; type: functional, organism-based; set-up: dose 32 mg/kg
Yellow fever virus [15] = experiment: Antiviral activity against YFV Jimenez infected in Syrian golden hamster assessed as serum alanine aminotransferase at 32 mg/kg, po bid for 7 days; type: functional; in short: as §2
Yellow fever virus [16] = experiment: Antiviral activity against YFV Jimenez infected in Syrian golden hamster assessed as survival of animal at 10 mg/kg, ip bid for 7 days; type: functional; conditions: route intraperitoneal
Yellow fever virus [17] = experiment: Antiviral activity against YFV Jimenez infected in Syrian golden hamster liver treated 4 hrs before viral challenge assessed as weight change at 100 mg/kg/day, ip bid for 8 days; type: functional; conditions: route intraperitoneal
Yellow fever virus [18] = experiment: Antiviral activity against YFV Jimenez infected in Syrian golden hamster liver assessed as mean day to death at 100 mg/kg/day, ip bid for 8 days administered after 4 day post-infection; type: functional; conditions: route intraperitoneal
Yellow fever virus [19] = experiment: Antiviral activity against YFV Jimenez infected in Syrian golden hamster assessed as mean day to death after 21 days post-infection at 100 mg/kg, ip bid for 7 days; type: functional; conditions: route intraperitoneal
Yellow fever virus [20] = experiment: Antiviral activity against YFV Jimenez infected in Syrian golden hamster liver assessed as mean day to death at 100 mg/kg/day, ip bid for 8 days administered after 3 days post-infection; type: functional; conditions: route intraperitoneal
[21] = Selectivity index, ratio of CC50 for MDBK cells to […] for BVDV; type: functional
[22] = Selectivity index, ratio of CC50 for african green monkey CV1 cells to EC50 for YFV infected in CV1 cells; type: functional, CV-1
In short: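 Jimenez hamster-adapted YFV at 10 CCID50/well on Vero or CV-1 monolayers; seven drug concentrations added 5–10 min before virus; 37°C for 6 days. CPE scored microscopically, then neutral red uptake (0.34% dye, 2 h, eluted and quantified). EC50 derived; CC50 from uninfected drug-treated cells; SI = CC50/EC50.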

Yellow fever virus [23] = experiment: Antiviral activity against YFV Jimenez infected in Syrian golden hamster liver assessed as mean day to death at 100 mg/kg/day, ip bid for 8 days administered after 2 days post-infection; type: functional; conditions: route intraperitoneal
Yellow fever virus [24] = experiment: Antiviral activity against YFV Jimenez infected in Syrian golden hamster assessed as serum alanine aminotransferase at 32 mg/kg, ip bid for 7 days; type: functional; conditions: route intraperitoneal; in short: as §2
Yellow fever virus [25] = experiment: Antiviral activity against YFV Jimenez infected in Syrian golden hamster liver assessed as alanine aminotransferase at 100 mg/kg/day, ip bid for 8 days administered after 1 day post-infection; type: functional; conditions: route intraperitoneal; in short: as §2
Yellow fever virus [26] = experiment: Antiviral activity against YFV Jimenez infected in Syrian golden hamster assessed as survival of animal at 100 mg/kg, bid ip for 7 days; type: functional, organism-based; set-up: dose 100 mg/kg

Q: With `NC(=O)c1nccn([C@@H]2O[C@H](CO)[C@@H](O)[C@H]2O)c1=O` as the compound, how does the Activity (Yellow fever virus [1]) read?
A: The Activity was greater than 21 days.

Q: What about the Activity (Yellow fever virus [2]) of the same compound?
A: The Activity was 7.1 g.

Q: And the Activity (Syrian golden hamster [3])?
A: Its Activity is 8.3 g.

Q: What about the Activity (Syrian golden hamster [4]) of the same compound?
A: Its Activity is “Non-toxic”.

Q: What about the Activity (Yellow fever virus [5]) of the same compound?
A: Its Activity is “Active”.

Q: What about the Activity (Yellow fever virus [6]) of the same compound?
A: Its Activity is greater than 21 days.

Q: And the Activity (Yellow fever virus [7])?
A: The Activity was “Active”.

Q: What about the Activity (Yellow fever virus [8]) of the same compound?
A: The Activity was 5.2 g.

Q: What about the Activity (Yellow fever virus [9]) of the same compound?
A: Its Activity is 205 IU/L.

Q: What about the Activity (Yellow fever virus [10]) of the same compound?
A: Its Activity is 56 IU/L.

Q: What about the Activity (Yellow fever virus [11]) of the same compound?
A: The Activity was -6.9 g.

Q: And the Activity (Yellow fever virus [12])?
A: The Activity was 8 days.

Q: What about the Activity (Yellow fever virus [13]) of the same compound?
A: The Activity was greater than 21 days.

Q: What about the Activity (Yellow fever virus [14]) of the same compound?
A: The Activity was “Active”.

Q: And the Activity (Yellow fever virus [15])?
A: The Activity was 61 IU/L.

Q: What about the Activity (Yellow fever virus [16]) of the same compound?
A: Its Activity is 80%.

Q: What about the Activity (Yellow fever virus [17]) of the same compound?
A: The Activity was 6 g.

Q: And the Activity (Yellow fever virus [18])?
A: Its Activity is 6 days.

Q: And the Activity (Yellow fever virus [19])?
A: Its Activity is greater than 21 days.

Q: And the Activity (Yellow fever virus [20])?
A: Its Activity is greater than 21 days.

Q: What about the “Ratio CC50/EC50” value [21] of the same compound?
A: The value was 207.

Q: And the “Ratio CC50/EC50” value [22]?
A: The value was 1.

Q: And the Activity (Yellow fever virus [23])?
A: The Activity was greater than 21 days.

Q: And the Activity (Yellow fever virus [24])?
A: The Activity was 65 IU/L.

Q: And the Activity (Yellow fever virus [25])?
A: The Activity was 56 IU/L.

Q: What about the Activity (Yellow fever virus [26]) of the same compound?
A: The Activity was “Active”.
